Experiments:
[1] = Reversal of P-gp-mediated multidrug resistance in human K562/A02 cells assessed as reduction of adriamycin IC50 at 5 uM after 48 hrs by MTT assay; type: cell-based; details: K562/A02, 48 h
In short: (§1)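 MTT on K562/A02 cells exposed to a series of adriamycin concentrations, with or without modulator at 5 µM; 0.1% DMSO as solvent control. Reversal fold = adriamycin IC50 without modulator / IC50 with modulator.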

[2] = Resistance factor, ratio of adriamycin IC50 for human K562/A02 cells over-expressing Pgp to adriamycin IC50 for human K562/A02 cells over-expressing Pgp in presence of 5 uM compound; type: functional; in short: as §1
[3] = Cytotoxicity against human K562/A02 cells at 5 uM after 48 hrs by MTT assay; type: cell-based; details: k562/a02, 48 h
In short: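 Adriamycin-selected K562/A02 cells given test compound alone at 5 µM for 48 h; cytotoxicity scored by MTT as intrinsic growth inhibition.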

[4] = Reversal of P-gp-mediated multidrug resistance in human K562/A02 cells assessed as reduction of adriamycin IC50 at 2.5 uM after 48 hrs by MTT assay; type: cell-based; details: K562/A02, 48 h
In short: (§2)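 K562/A02 (P-gp-overexpressing) cells given graded adriamycin plus modulator at 2.5, 1.25, 0.625, 0.31, 0.156, 0.078 or 0.04 µM; verapamil 2.5 µM as positive control; adriamycin IC50 by MTT. Reversal fold = IC50 without modulator / IC50 with modulator. Two to three experiments, mean ± SEM.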

[5] = Resistance factor, ratio of adriamycin IC50 for human K562/A02 cells over-expressing Pgp to adriamycin IC50 for human K562/A02 cells over-expressing Pgp in presence of 2.5 uM compound; type: functional; in short: as §2
[6] = Reversal of P-gp-mediated multidrug resistance in human K562/A02 cells assessed as reduction of adriamycin IC50 at 5 uM incubated for 24 hrs prior to adriamycin treatment measured after 48 hrs by MTT assay; type: cell-based
In short: (§3)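 K562/A02 cells incubated 24 h with 5 µM modulator, verapamil or vehicle, then washed with growth medium. […] Reversal fold = IC50 without modulator / IC50 with modulator. Two to three experiments, mean ± SEM.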

[7] = Reversal of P-gp-mediated multidrug resistance in human K562/A02 cells assessed as reduction of adriamycin IC50 at 5 uM incubated for 24 hrs followed by adriamycin treatment post compound washout measured after 48 hrs by MTT assay; type: cell-based; in short: as §3
[8] = Reversal of P-gp-mediated multidrug resistance in human K562/A02 cells assessed as reduction of adriamycin IC50 at 5 uM incubated for 24 hrs followed by adriamycin treatment 6 hrs post compound washout measured after 48 hrs by MTT assay; type: cell-based; in short: as §3
[9] = Reversal of P-gp-mediated multidrug resistance in human K562/A02 cells assessed as reduction of adriamycin IC50 at 5 uM incubated for 24 hrs followed by adriamycin treatment 12 hrs post compound washout measured after 48 hrs by MTT assay; type: cell-based; in short: as §3
[10] = Resistance factor, ratio of adriamycin IC50 for human K562/A02 cells over-expressing Pgp to adriamycin IC50 for human K562/A02 cells over-expressing Pgp in presence of 5 uM compound incubated for 24 hrs prior to adriamycin treatment; type: functional; in short: as §3
[11] = Resistance factor, ratio of adriamycin IC50 for human K562/A02 cells over-expressing Pgp to adriamycin IC50 for human K562/A02 cells over-expressing Pgp in presence of 5 uM compound incubated for 24 hrs followed by adriamycin treatment post compound washout; type: functional; in short: as §3
[12] = Cytotoxicity against human K562/A02 cells after 48 hrs by MTT assay; type: functional, cell-based; details: K562/A02, 48 h
[13] = Cytotoxicity against human GES-1 cells after 48 hrs by MTT assay; type: cell-based; details: GES1, 48 h
[14] = Reversal of P-gp-mediated multidrug resistance in human K562/A02 cells assessed as reduction of adriamycin IC50 at 1.25 uM after 48 hrs by MTT assay; type: cell-based; details: K562/A02, 48 h; in short: as §2
[15] = Reversal of P-gp-mediated multidrug resistance in human K562/A02 cells assessed as reduction of adriamycin IC50 at 0.625 uM after 48 hrs by MTT assay; type: cell-based; details: K562/A02, 48 h; in short: as §2
[16] = Reversal of P-gp-mediated multidrug resistance in human K562/A02 cells assessed as reduction of adriamycin IC50 at 0.31 uM after 48 hrs by MTT assay; type: cell-based; details: K562/A02, 48 h; in short: as §2
[17] = Reversal of P-gp-mediated multidrug resistance in human K562/A02 cells assessed as reduction of adriamycin IC50 at 0.156 uM after 48 hrs by MTT assay; type: cell-based; details: K562/A02, 48 h; in short: as §2
[18] = Reversal of P-gp-mediated multidrug resistance in human K562/A02 cells assessed as reduction of adriamycin IC50 at 0.078 uM after 48 hrs by MTT assay; type: cell-based; details: K562/A02, 48 h; in short: as §2
[19] = Reversal of P-gp-mediated multidrug resistance in human K562/A02 cells assessed as reduction of adriamycin IC50 at 0.04 uM after 48 hrs by MTT assay; type: cell-based; details: K562/A02, 48 h; in short: as §2
[20] = Resistance factor, ratio of adriamycin IC50 for human K562/A02 cells over-expressing Pgp to adriamycin IC50 for human K562/A02 cells over-expressing Pgp in presence of 1.25 uM compound; type: functional; in short: as §2
[21] = Resistance factor, ratio of adriamycin IC50 for human K562/A02 cells over-expressing Pgp to adriamycin IC50 for human K562/A02 cells over-expressing Pgp in presence of 0.625 uM compound; type: functional; in short: as §2
[22] = Resistance factor, ratio of adriamycin IC50 for human K562/A02 cells over-expressing Pgp to adriamycin IC50 for human K562/A02 cells over-expressing Pgp in presence of 0.31 uM compound; type: functional; in short: as §2
[23] = Resistance factor, ratio of adriamycin IC50 for human K562/A02 cells over-expressing Pgp to adriamycin IC50 for human K562/A02 cells over-expressing Pgp in presence of 0.156 uM compound; type: functional; in short: as §2
[24] = Resistance factor, ratio of adriamycin IC50 for human K562/A02 cells over-expressing Pgp to adriamycin IC50 for human K562/A02 cells over-expressing Pgp in presence of 0.078 uM compound; type: functional; in short: as §2
[25] = Resistance factor, ratio of adriamycin IC50 for human K562/A02 cells over-expressing Pgp to adriamycin IC50 for human K562/A02 cells over-expressing Pgp in presence of 0.04 uM compound; type: functional; in short: as §2
K562/A02 [26] = assay: Reversal of P-gp-mediated multidrug resistance in human K562/A02 cells assessed as reduction of adriamycin IC50 after 48 hrs by MTT assay; type: cell-based
[27] = Resistance factor, ratio of adriamycin IC50 for human K562/A02 cells over-expressing Pgp to adriamycin IC50 for human K562/A02 cells over-expressing Pgp in presence of 5 uM compound incubated for 24 hrs followed by adriamycin treatment 6 hrs post compound washout; type: functional; in short: as §3
[28] = Resistance factor, ratio of adriamycin IC50 for human K562/A02 cells over-expressing Pgp to adriamycin IC50 for human K562/A02 cells over-expressing Pgp in presence of 5 uM compound incubated for 24 hrs followed by adriamycin treatment 12 hrs post compound washout; type: functional; in short: as §3
K562/A02 [29] = assay: Inhibition of P-gp mediated efflux in human K562/A02 cells assessed as intracellular rhodamine-123 accumulation at 0.5 uM incubated for 60 mins prior to substrate addition measured after 90 mins by flow cytometry relative to control; type: cell-based
In short: (§4)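 K562 and K562/A02 cells pretreated 60 min with 0.5, 2.5 or 5 µM test compound or verapamil, then 5 µM rhodamine-123 added for 90 min. Cells washed twice with PBS and resuspended in medium; mean fluorescence read by flow cytometry. Fold change taken against 0.1% DMSO control in each cell group. Three independent experiments, mean ± SD.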

K562/A02 [30] = assay: Inhibition of P-gp mediated efflux in human K562/A02 cells assessed as intracellular rhodamine-123 accumulation at 2.5 uM incubated for 60 mins prior to substrate addition measured after 90 mins by flow cytometry relative to control; type: cell-based; in short: as §4
K562/A02 [31] = assay: Inhibition of P-gp mediated efflux in human K562/A02 cells assessed as intracellular rhodamine-123 accumulation at 5 uM incubated for 60 mins prior to substrate addition measured after 90 mins by flow cytometry relative to control; type: cell-based; in short: as §4
K562/A02 [32] = assay: Inhibition of P-gp mediated efflux in human K562/A02 cells assessed as intracellular rhodamine-123 accumulation incubated for 60 mins prior to substrate addition measured after 90 mins by flow cytometry relative to control; type: cell-based; in short: as §4
K562/A02 [33] = assay: Inhibition of P-gp mediated efflux in human K562/A02 cells assessed as intracellular rhodamine-123 accumulation at 5 uM incubated for 60 mins prior to substrate addition measured after 90 mins by flow cytometry relative to DMSO control

COc1cc2c(cc1OC)CN(CCn1cc(COc3ccccc3NC(=O)c3ccccc3OC)nn1)CC2
IC50 [1]: 6.75 µM
Ratio IC50 [2]: 8.1
Activity [3]: < 10%

COc1cccc(C(=O)Nc2ccccc2OCc2cn(CCN3CCc4cc(OC)c(OC)cc4C3)nn2)c1
IC50 [1]: 9.71 µM
Ratio IC50 [2]: 5.6
Activity [3]: < 10%

COc1cc2c(cc1OC)CN(CCn1cc(COc3ccccc3NC(=O)c3ccc(N(C)C)cc3)nn1)CC2
IC50 [1]: 9.32 µM
Ratio IC50 [2]: 5.8
Activity [3]: < 10%

COc1ccc(CCN(C)CCCC(C#N)(c2ccc(OC)c(OC)c2)C(C)C)cc1OC (configuration not stated) [VERAPAMIL]
IC50 [1]: 6.8 µM
Ratio IC50 [2]: 8.7
IC50 [4]: 15.9 µM
Ratio IC50 [5]: 3.4
IC50 [6]: 9.6 µM
IC50 [7]: 40.8 µM
IC50 [8]: > 80 µM
IC50 [9]: > 80 µM
Ratio IC50 [10]: 8.4
Ratio IC50 [11]: 1.9

COc1cc2c(cc1OC)CN(CCn1cc(COc3ccccc3NC(=O)c3ccccc3)nn1)CC2
IC50 [1]: 10.8 µM
Ratio IC50 [2]: 5
Activity [3]: < 10%

COc1cc2c(cc1OC)CN(CCn1cc(COc3ccccc3NC(=O)c3cccnc3)nn1)CC2
IC50 [1]: 18.9 µM
Ratio IC50 [2]: 2.9
Activity [3]: < 10%

COc1cc2c(cc1OC)CN(CCn1cc(COc3ccccc3NC(=O)c3cc(OC)c(OC)c(OC)c3)nn1)CC2
IC50 [1]: 3.23 µM
Ratio IC50 [2]: 16.8
Activity [3]: < 10%

COc1cc2c(cc1OC)CN(CCn1cc(COc3ccccc3NC(=O)c3ccc(C(C)(C)C)cc3)nn1)CC2
IC50 [1]: 1.67 µM
Ratio IC50 [2]: 32.5
Activity [3]: < 10%
IC50 [12]: > 80 µM
IC50 [13]: > 80 µM
IC50 [4]: 2.97 µM
IC50 [14]: 3.14 µM
IC50 [15]: 5.2 µM
IC50 [16]: 6.39 µM
IC50 [17]: 37 µM
IC50 [18]: 43.8 µM
IC50 [19]: 32.9 µM
Ratio IC50 [5]: 18.5
Ratio IC50 [20]: 17.4
Ratio IC50 [21]: 10.5
Ratio IC50 [22]: 8.6
Ratio IC50 [23]: 1.5
Ratio IC50 [24]: 1.3
Ratio IC50 [25]: 1.6
Activity (K562/A02 [26]): Dose-dependent effect
IC50 [6]: 2.16 µM
IC50 [7]: 11 µM
IC50 [8]: 35.6 µM
IC50 [9]: 54.5 µM
Ratio IC50 [10]: 37.4
Ratio IC50 [11]: 7.7
Ratio IC50 [27]: 2.4
Ratio IC50 [28]: 1.5
fold change (FC) (K562/A02 [29]): 1.55
fold change (FC) (K562/A02 [30]): 2.4
fold change (FC) (K562/A02 [31]): 4.04
inhibition (K562/A02 [32]): Dose-dependent effect
Ratio (K562/A02 [33]): 2.4

COc1cc2c(cc1OC)CN(CCn1cc(COc3ccccc3NC(=O)c3cnc4ccccc4c3)nn1)CC2
IC50 [1]: 8.89 µM
Ratio IC50 [2]: 6.1
Activity [3]: < 10%

COc1cc2c(cc1OC)CN(CCn1cc(COc3ccccc3NC(=O)c3ccc(C)cc3)nn1)CC2
IC50 [1]: 7.25 µM
Ratio IC50 [2]: 7.5
Activity [3]: < 10%
